The values that follow come from ChEMBL document CHEMBL1139757, “Synthesis and evaluation of water-soluble docetaxel prodrugs-docetaxel esters of malic acid” (Bioorg Med Chem, 2007).

One series relates to A549. Nature of the series: Cytotoxicity against human A549 cells by MTT assay. The class given is functional, cell-based. The method in brief: (§1)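 Cells exposed to compound for 48 h. MTT then added (final 0.5 mg/ml in RPMI-1640) for a further 4 h at 37 °C. Formazan dissolved in DMSO and absorbance read at 570 nm. IC50 for 50% inhibition of viability derived by dose–effect analysis. Three replicate wells per point, each experiment run in triplicate.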

A short description of series [1]: Stability in PBS buffer at pH 7.4 after 48 hrs. The series is classed as physicochemical.
The subject of another series is MCF7. The series is described as follows: Cytotoxicity against human MCF7 cells by MTT assay. The class given is functional, cell-based. Put shortly: as §1
A further series concerns KB. Nature of the series: Cytotoxicity against human KB cells by MTT assay. The class given is functional, cell-based. The method in brief:
as §1
In general terms: Tetrazolium assays rely on reduction of a dye to a coloured formazan, in cell work by metabolically active cells.

Series [2] in a line: Solubility in water. The series is classed as physicochemical. Put shortly: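 Compound suspended in water to 2 mg/mL, sonicated 15 min, then centrifuged at 13,000 rpm for 10 min. Supernatant quantified by reverse-phase HPLC with UV detection at 227 nm, taking extinction coefficients of prodrug and docetaxel as equal. Values are means of three experiments.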
In a further series the test system is K562. Nature of the series: Cytotoxicity against human K562 cells by MTT assay. The class given is functional, cell-based. The method in brief: as §1
A further series is filed under the species Homo sapiens. Nature of the series: Stability in human plasma.
The subject of a further series is H22. Nature of the series: Antitumor activity against mouse H22 cells xenografted ICR mouse assessed as tumor growth inhibition at 10 mg/kg, ip once daily after 7 days. The class given is functional. Conditions: 168 h, route intraperitoneal. The method in brief: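 Male ICR mice implanted s.c. in the armpit with H22 hepatoma cells (5 × 10⁶ per animal). Dosing began 24 h after implantation: ip once daily for 7 consecutive days at 5, 10 or 20 mg/kg. Saline served as negative control (20 mice), 10 mice per treated group. Tumors excised and weighed at day 8. Inhibition = (C − T)/C × 100 from mean tumor weights.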

The IC50 is the concentration that inhibits the measured activity by half. Low readings indicate inhibition by little substance, high ones a need for much substance. In general, half-life refers to the time needed for the level to fall by half in the phase considered. A higher half-life goes with slow loss. As usually defined, the solubility is the concentration that dissolves in the medium under given conditions. The low end stands for a poorly soluble substance, the high end for a readily soluble substance. Usually inhibition in vivo stands for how much of the control response was suppressed.

In brackets after ≈: the same amount, converted by molar mass.

On to `CC(=O)O[C@@]12CO[C@@H]1C[C@H](O)[C@@]1(C)C(=O)[C@H](O)C3=C(C)[C@@H](OC(=O)[C@H](OC(=O)CC(O)C(=O)O)[C@@H](NC(=O)OC(C)(C)C)c4ccccc4)C[C@@](O)([C@@H](OC(=O)c4ccccc4)[C@H]21)C3(C)C` (some centres undefined), for which the IC50 with A549 was greater than 50 µg/mL; with MCF7 it was 39.2 µg/mL (≈ 42.4 µM); with KB it was 3.5 µg/mL (≈ 3.79 µM); with K562, 9.5 µg/mL (≈ 10.3 µM). Further, the figures for the half-life (in series [1]; in the series listed under Homo sapiens) were greater than 48 h and 4 h, respectively. In addition, in series [2], the solubility was 470 µg/mL (≈ 509 µM).
As to `CC(=O)O[C@@]12CO[C@@H]1C[C@H](O)[C@@]1(C)C(=O)[C@H](O)C3=C(C)[C@@H](OC(=O)[C@H](OC(=O)C[C@@H](O)C(=O)O)[C@@H](NC(=O)OC(C)(C)C)c4ccccc4)C[C@@](O)([C@@H](OC(=O)c4ccccc4)[C@H]21)C3(C)C`, the IC50 in the series on A549 was greater than 50 µg/mL; with MCF7 it was greater than 50 µg/mL; in the series on KB, greater than 50 µg/mL; in the series on K562 it was 0.85 µg/mL (≈ 0.92 µM). Moreover, the half-life was greater than 48 h in series [1] and 4 h in the series listed under Homo sapiens. The concentration in solution in series [2] (solubility) was 470 µg/mL (≈ 509 µM).
As to `CC(=O)O[C@@]12CO[C@@H]1C[C@H](O)[C@@]1(C)C(=O)[C@H](O)C3=C(C)[C@@H](OC(=O)[C@H](OC(=O)C[C@@H](O)C(=O)[O-])[C@@H](NC(=O)OC(C)(C)C)c4ccccc4)C[C@@](O)([C@@H](OC(=O)c4ccccc4)[C@H]21)C3(C)C.[Na+]`, the IC50 was greater than 50 µg/mL with A549, greater than 50 µg/mL in the series on MCF7, greater than 50 µg/mL in the series with KB and 18.8 µg/mL in the series with K562. The half-life in series [1] is greater than 24 h; in the series filed under Homo sapiens, 3 h. This molecule also had a solubility in series [2] of 620 µg/mL.
In the case of `CC(=O)O[C@@]12CO[C@@H]1C[C@H](O)[C@@]1(C)C(=O)[C@H](O)C3=C(C)[C@@H](OC(=O)[C@H](OC(=O)C[C@H](O)C(=O)O)[C@@H](NC(=O)OC(C)(C)C)c4ccccc4)C[C@@](O)([C@@H](OC(=O)c4ccccc4)[C@H]21)C3(C)C`, the IC50 in the series with A549 is greater than 50 µg/mL; in the series with MCF7, greater than 50 µg/mL; with KB, greater than 50 µg/mL; in the series with K562 it was 3.9 µg/mL (≈ 4.22 µM). Besides, the half-life in series [1] was greater than 48 h; in the series listed under Homo sapiens, 4 h. The same molecule had a solubility in series [2] of 470 µg/mL (≈ 509 µM).
On to `CC(=O)O[C@@]12CO[C@@H]1C[C@H](O)[C@@]1(C)C(=O)[C@H](O)C3=C(C)[C@@H](OC(=O)[C@H](OC(=O)C[C@H](O)C(=O)[O-])[C@@H](NC(=O)OC(C)(C)C)c4ccccc4)C[C@@](O)([C@@H](OC(=O)c4ccccc4)[C@H]21)C3(C)C.[Na+]`, for which the IC50 is greater than 50 µg/mL in the series with A549, greater than 50 µg/mL with MCF7, greater than 50 µg/mL in the series with KB and 38.1 µg/mL in the series on K562. Further, the half-life in series [1] is greater than 24 h; in the series filed under Homo sapiens, 3 h. The same molecule gave a solubility in series [2] of 620 µg/mL.
With `CC(=O)O[C@@]12CO[C@@H]1C[C@H](OC(=O)CC(O)C(=O)O)[C@@]1(C)C(=O)[C@H](O)C3=C(C)[C@@H](OC(=O)[C@H](O)[C@@H](NC(=O)OC(C)(C)C)c4ccccc4)C[C@@](O)([C@@H](OC(=O)c4ccccc4)[C@H]21)C3(C)C` (mixture of isomers), the IC50 in the series on A549 was greater than 50 µg/mL; in the series on MCF7, greater than 50 µg/mL; in the series on KB, greater than 50 µg/mL; with K562, 0.069 µg/mL. The molecule also gave a half-life in series [1] greater than 48 h. In series [2], the solubility came to 430 µg/mL.
In the case of `CC(=O)O[C@@]12CO[C@@H]1C[C@H](O)[C@@]1(C)C(=O)[C@H](O)C3=C(C)[C@@H](OC(=O)[C@H](OC(=O)CC(O)C(=O)[O-])[C@@H](NC(=O)OC(C)(C)C)c4ccccc4)C[C@@](O)([C@@H](OC(=O)c4ccccc4)[C@H]21)C3(C)C.[Na+]` (mixture of isomers), the IC50 in the series with A549 was determined as 3.5 µg/mL; in the series with MCF7, 3.6 µg/mL; in the series on KB it was 0.45 µg/mL; in the series on K562, 1.5 µg/mL. For the same molecule, the half-life was greater than 24 h in series [1] and 3 h in the series listed under Homo sapiens. In series [2], this molecule gave a solubility of 620 µg/mL.
As for `CC(=O)O[C@@]12CO[C@@H]1C[C@H](OC(=O)CC(O)C(=O)O)[C@@]1(C)C(=O)[C@H](OC(=O)CC(O)C(=O)O)C3=C(C)[C@@H](OC(=O)[C@H](OC(=O)CC(O)C(=O)O)[C@@H](NC(=O)OC(C)(C)C)c4ccccc4)C[C@@](O)([C@@H](OC(=O)c4ccccc4)[C@H]21)C3(C)C` (mixture of isomers), the IC50 in the series with A549 is greater than 50 µg/mL; in the series on MCF7, greater than 50 µg/mL; with KB, greater than 50 µg/mL; with K562, 17 µg/mL. In addition, the half-life in series [1] was greater than 48 h. Further, the solubility in series [2] was 550 µg/mL.
In the case of `CC(=O)O[C@@]12CO[C@@H]1C[C@H](O)[C@@]1(C)C(=O)[C@H](O)C3=C(C)[C@@H](OC(=O)[C@H](O)[C@@H](NC(=O)OC(C)(C)C)c4ccccc4)C[C@@](O)([C@@H](OC(=O)c4ccccc4)[C@H]21)C3(C)C.O.O.O` [DOCETAXEL], the IC50 with A549 was determined as 1.4 µg/mL; with MCF7, 3.3 µg/mL; with KB it was 11.6 µg/mL; in the series on K562, 6.9 µg/mL. In addition, in the series with H22, the inhibition in vivo at 10 mg/kg was determined as 46.3%.
